A short description of data set [1]: Half life in rat liver microsomes. The data set is classed as ADME. A general note: Liver microsomes are vesicles of endoplasmic reticulum, rich in cytochrome P450 enzymes.
In a further data set the target is Cytochrome P450 2D6 (Homo sapiens, UniProt P10635). Kind of data set: Inhibition of CYP2D6 (unknown origin).
The nature of data set [2]: Plasma concentration in wild type C57BL mouse at 1 mg/kg, po measured after 4 hrs. It counts as ADME, organism-based. The method in brief:
(§1)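 Wild-type C57BL mice, single oral dose of 1 or 3 mg/kg. Plasma and brain drug levels were measured 4 h post-dose, and brain ABCA1 mRNA induction was compared with vehicle control.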

Data set [3] can be described thus: Half life in mouse liver microsomes. The data set is classed as ADME.
A short description of data set [4]: Half life in human liver microsomes. It counts as ADME.
The next data set addresses Cytochrome P450 2C9 (Homo sapiens, UniProt P11712). Kind of data set: Inhibition of CYP2C9 (unknown origin).
A further data set has as its target Cytochrome P450 3A4 (Homo sapiens, UniProt P08684). The experiment in a line: Inhibition of CYP3A4 (unknown origin).
Data set [5] can be described thus: Plasma concentration in Sprague-Dawley rat at 5 mg/kg, po measured after 4 hrs. It counts as ADME, organism-based. The essentials: (§2)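 Male Sprague–Dawley rats, single oral dose of 5 mg/kg. Plasma and brain drug levels, plus brain ABCA1 mRNA, were measured 4 h after dosing.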
Data set [6] is described as follows: Drug uptake in Sprague-Dawley rat brain at 10 mg/kg qd administered via oral gavage for 5 days measured 4 hrs post last dose. It counts as ADME, organism-based. The conditions noted are these: read-out: Drug uptake. The essentials:
(§3)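 Sprague–Dawley rats, oral dosing once daily for 5 days at 1, 3 or 10 mg/kg/day, with a reference LXR agonist at 30 mg/kg in the same study. Drug levels were measured in plasma and brain. Brain ABCA1 mRNA was also measured, along with Aβ1–40 and Aβ1–42 in cerebrum and CSF.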

Data set [7] is described as follows: Drug uptake in Sprague-Dawley rat brain at 3 mg/kg qd administered via oral gavage for 5 days measured 4 hrs post last dose. It counts as ADME, organism-based. The conditions noted are these: read-out: Drug uptake. The method in brief:
as §3

Data set [8] can be described thus: Plasma concentration in Sprague-Dawley rat at 10 mg/kg qd administered via oral gavage for 5 days measured 4 hrs post last dose. It counts as ADME, organism-based. The essentials: as §3
The nature of data set [9]: Drug uptake in wild type C57BL mouse brain at 3 mg/kg, po measured after 4 hrs. It counts as ADME, organism-based. The conditions noted are these: read-out: Drug uptake. The method in brief:
as §1

Data set [10] is described as follows: Drug uptake in Sprague-Dawley rat brain at 1 mg/kg qd administered via oral gavage for 5 days measured 4 hrs post last dose. The conditions noted are these: read-out: Drug uptake. It counts as ADME, organism-based. The essentials: as §3
A short description of data set [11]: Plasma concentration in wild type C57BL mouse at 3 mg/kg, po measured after 4 hrs. It counts as ADME, organism-based. The essentials: as §1
The nature of data set [12]: Plasma concentration in Sprague-Dawley rat at 1 mg/kg qd administered via oral gavage for 5 days measured 4 hrs post last dose. It counts as ADME, organism-based. The method in brief:
as §3

Data set [13] can be described thus: Drug uptake in Sprague-Dawley rat brain at 5 mg/kg, po measured after 4 hrs. The data set is classed as ADME, organism-based. The conditions noted are these: read-out: Drug uptake. The essentials:
as §2

Data set [14] can be described thus: Plasma concentration in Sprague-Dawley rat at 3 mg/kg qd administered via oral gavage for 5 days measured 4 hrs post last dose. It counts as ADME, organism-based. The method in brief: as §3
Data set [15] can be described thus: Drug uptake in wild type C57BL mouse brain at 30 mg/kg, po measured after 4 hrs. It counts as ADME, organism-based. The conditions noted are these: read-out: Drug uptake.
Another data set deals with Rattus norvegicus. The experiment in a line: Induction of ABCA1 mRNA expression in Sprague-Dawley rat brain at 30 mg/kg qd administered via oral gavage for 5 days measured 4 hrs post last dose relative to control. The data set is classed as functional.
Data set [16] can be described thus: Plasma concentration in wild type C57BL mouse at 30 mg/kg, po measured after 4 hrs. The data set is classed as ADME, organism-based.
The nature of data set [17]: Plasma concentration in Sprague-Dawley rat at 30 mg/kg qd administered via oral gavage for 5 days measured 4 hrs post last dose. The data set is classed as ADME, organism-based. The method in brief: as §3
A short description of data set [18]: Drug uptake in Sprague-Dawley rat brain at 30 mg/kg qd administered via oral gavage for 5 days measured 4 hrs post last dose. It counts as ADME, organism-based. The conditions noted are these: read-out: Drug uptake. The essentials:
as §3

The nature of data set [19]: Drug uptake in wild type C57BL mouse brain at 1 mg/kg, po measured after 4 hrs. It counts as ADME, organism-based. To be noted: read-out: Drug uptake. The method in brief:
as §1

Molecules are shown by their SMILES.

Cytochrome P450 2D6, sequence (P10635 whole entry): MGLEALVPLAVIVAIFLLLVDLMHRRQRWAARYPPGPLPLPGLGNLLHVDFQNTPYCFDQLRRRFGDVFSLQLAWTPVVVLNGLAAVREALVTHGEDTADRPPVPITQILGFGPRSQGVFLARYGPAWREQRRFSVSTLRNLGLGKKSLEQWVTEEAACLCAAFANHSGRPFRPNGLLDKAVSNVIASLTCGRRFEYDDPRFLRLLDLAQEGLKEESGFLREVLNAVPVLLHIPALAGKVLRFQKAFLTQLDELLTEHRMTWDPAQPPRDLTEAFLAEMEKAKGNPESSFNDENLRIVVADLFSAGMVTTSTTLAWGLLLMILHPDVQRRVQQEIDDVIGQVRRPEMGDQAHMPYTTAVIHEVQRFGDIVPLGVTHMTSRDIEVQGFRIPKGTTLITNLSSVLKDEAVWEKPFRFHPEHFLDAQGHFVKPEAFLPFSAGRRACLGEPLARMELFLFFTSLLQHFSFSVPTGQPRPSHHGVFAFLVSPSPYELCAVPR
Cytochrome P450 3A4, sequence (P08684 whole entry): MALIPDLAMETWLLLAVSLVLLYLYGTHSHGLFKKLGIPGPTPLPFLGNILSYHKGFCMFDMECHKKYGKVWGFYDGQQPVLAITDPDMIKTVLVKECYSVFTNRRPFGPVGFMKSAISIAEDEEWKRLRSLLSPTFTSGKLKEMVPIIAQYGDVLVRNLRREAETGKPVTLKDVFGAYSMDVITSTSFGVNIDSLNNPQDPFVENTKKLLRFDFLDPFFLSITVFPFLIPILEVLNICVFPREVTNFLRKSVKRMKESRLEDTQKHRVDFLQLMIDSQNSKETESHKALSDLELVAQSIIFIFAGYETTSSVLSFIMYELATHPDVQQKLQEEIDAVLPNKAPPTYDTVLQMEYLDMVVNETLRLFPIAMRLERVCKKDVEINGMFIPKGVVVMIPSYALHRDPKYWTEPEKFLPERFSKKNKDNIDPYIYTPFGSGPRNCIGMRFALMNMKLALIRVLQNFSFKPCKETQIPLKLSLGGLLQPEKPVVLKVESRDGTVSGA
Cytochrome P450 2C9, sequence (P11712 whole entry): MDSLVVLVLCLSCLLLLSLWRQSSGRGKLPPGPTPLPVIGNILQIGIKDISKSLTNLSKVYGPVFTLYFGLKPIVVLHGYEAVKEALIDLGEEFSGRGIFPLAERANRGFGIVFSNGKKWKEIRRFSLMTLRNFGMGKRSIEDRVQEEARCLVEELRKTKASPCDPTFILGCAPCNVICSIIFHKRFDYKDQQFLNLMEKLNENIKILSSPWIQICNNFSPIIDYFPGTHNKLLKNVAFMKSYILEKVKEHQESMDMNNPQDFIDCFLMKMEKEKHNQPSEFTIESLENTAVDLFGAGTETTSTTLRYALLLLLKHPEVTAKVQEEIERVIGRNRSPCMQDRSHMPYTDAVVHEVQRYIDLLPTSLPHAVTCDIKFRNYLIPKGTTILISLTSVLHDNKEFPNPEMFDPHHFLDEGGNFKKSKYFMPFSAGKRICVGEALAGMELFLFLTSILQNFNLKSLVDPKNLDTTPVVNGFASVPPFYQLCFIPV

Consider `COc1nc(C)cc(N2Cc3cn(-c4cccc(S(C)(=O)=O)c4)nc3[C@H]2C(C)C)n1`, for which the half-life in [1], in [3] and in data set [4] was over 1 h throughout. In addition, the results for the half-maximal inhibitory concentration (IC50) on Cytochrome P450 2D6 and on Cytochrome P450 2C9 were 24.2 µM and 5.75 µM, respectively. Further, in data set [2], the concentration at 4 h stood at 2 nM.
In the case of `COc1ncnc(N2Cc3cn(-c4cccc(S(C)(=O)=O)c4)nc3[C@H]2C(C)C)c1F`, the half-life in [1] and in data set [4] was over 1 h each time. Moreover, the IC50 (in general, the point on the concentration scale where inhibition reaches its midpoint) was 27 µM against Cytochrome P450 2D6, 1.44 µM against Cytochrome P450 2C9 and 2.5 µM on Cytochrome P450 3A4.
With `COc1cc(N2Cc3cn(-c4cccc(S(C)(=O)=O)c4)nc3[C@H]2C(C)(C)C)ccn1`, the results for the half-life in [1], in data set [3] and in data set [4] were over 1 h, 1.1 h and over 1 h, respectively. Further, the concentration at 4 h came to 1220 nM in data set [5]; 5040 nM in data set [6]; 1560 nM in data set [7]; 1570 nM in [8]; 1020 nM in [9]; 641 nM in [10]. In addition, the concentration at 4 h is 1080 nM in data set [11], 187 nM in [12], 2280 nM in data set [13] and 463 nM in data set [14]. Further, the IC50 is 7.8 µM against Cytochrome P450 2D6, 8.3 µM against Cytochrome P450 2C9 and over 30 µM against Cytochrome P450 3A4.
In the case of `CC(C)[C@@H]1CN(c2ccc(CO)c(S(C)(=O)=O)c2)CCN1c1ncc(CO)c(C(F)(F)F)n1`, the half-life (commonly the time needed for the level to fall by half in the phase considered) was 1.15 h in data set [1] and 0.717 h in [4].
Take `COc1cc(N2Cc3cn(-c4cccc(S(C)(=O)=O)c4)nc3[C@H]2C(C)C)nc(C)n1`: the IC50 against Cytochrome P450 2D6 was 5.37 µM; against Cytochrome P450 2C9, 6.62 µM; against Cytochrome P450 3A4 it was 12.9 µM. Moreover, the half-life in [4] was over 1 h.
As to `O=S(=O)(c1ccccc1)N(CC(F)(F)F)c1ccc(C(O)(C(F)(F)F)C(F)(F)F)cc1` [T091317], the concentration at 4 h in [15] came to 8050 nM; in [16], 3770 nM; in data set [17] it was 2800 nM; in data set [18] it was 5360 nM. The “fold change (FC)” value with Rattus norvegicus stood at 5.
As for `COc1ncc(F)c(N2Cc3cn(-c4cccc(S(C)(=O)=O)c4)nc3[C@H]2C(C)C)n1`, the half-life in data set [1] and in [4] was over 1 h throughout. Moreover, the IC50 against Cytochrome P450 2D6 was determined as 12.7 µM; against Cytochrome P450 2C9, 0.858 µM; against Cytochrome P450 3A4, 15.4 µM. The molecule also yielded a concentration at 4 h in data set [2] of 50 nM.
For the molecule `Cc1nc(N2Cc3cn(-c4cccc(S(C)(=O)=O)c4)nc3[C@H]2C(C)C)cc(C(F)(F)F)n1`, the half-life in data set [1], in [3] and in [4] was over 1 h in each case. The concentration at 4 h in [5] amounted to 423 nM; in data set [2], 143 nM; in data set [19] it was 212 nM; in data set [13], 825 nM. Moreover, the IC50 on Cytochrome P450 2D6 stood at 15.8 µM; at Cytochrome P450 2C9, 5.04 µM; against Cytochrome P450 3A4 it was 21.1 µM.
For `CC(C)[C@@H]1c2nn(-c3cccc(S(C)(=O)=O)c3)cc2CN1c1nccc(C(F)(F)F)n1`, the half-life in data set [1], in [3] and in data set [4] was over 1 h in each case. Further, the IC50 is 25.7 µM at Cytochrome P450 2D6, 2.11 µM against Cytochrome P450 2C9 and over 30 µM at Cytochrome P450 3A4.
In the case of `CC(C)[C@@H]1c2nn(-c3cccc(S(C)(=O)=O)c3)cc2CN1c1ncc(CO)c(C(F)(F)F)n1`, the half-life in data set [1] is 3.12 h; in data set [4] it was over 1 h. Further, the IC50 was 0.373 µM against Cytochrome P450 2C9 and 3.05 µM against Cytochrome P450 3A4.
Turning to `COc1cc(N2Cc3cn(-c4cccc(S(C)(=O)=O)c4)nc3[C@H]2C(C)C)cc(C)n1`, the 50% inhibitory concentration (IC50) against Cytochrome P450 2D6 is 25.7 µM; at Cytochrome P450 2C9, 3.81 µM; against Cytochrome P450 3A4 it was over 30 µM. This molecule also came in with a half-life in data set [3] of over 0.367 h.
`CC(C)[C@@H]1c2nn(-c3cccc(S(C)(=O)=O)c3)cc2CN1c1ccnc(C(F)(F)F)n1`: the half-life in [1], in data set [3] and in data set [4] was over 1 h in each case. In addition, the concentration at 4 h in [5] turned out to be 1740 nM; in data set [9], 3150 nM; in data set [11], 2890 nM; in data set [13] it was 2060 nM. Moreover, the IC50 at Cytochrome P450 2D6 was 20.9 µM; against Cytochrome P450 2C9, 1.87 µM; against Cytochrome P450 3A4 it was 12.8 µM.
With `CC(C)[C@@H]1c2nn(-c3ccc(CO)c(S(C)(=O)=O)c3)cc2CN1c1ncc(CO)c(C(F)(F)F)n1`, the half-life in data set [1] and in [4] was over 1 h throughout. Also, the values for the IC50 on Cytochrome P450 2D6, on Cytochrome P450 2C9 and on Cytochrome P450 3A4 were 7.75 µM, 0.493 µM and 7.7 µM, respectively.
Regarding `CC(C)[C@@H]1c2nn(-c3cccc(S(C)(=O)=O)c3)cc2CN1c1cc(C(F)(F)F)ncn1`, the values for the half-life in [1], in data set [3] and in [4] were over 1 h, 0.833 h and over 1 h, respectively. Further, the values for the IC50 against Cytochrome P450 2D6, on Cytochrome P450 2C9 and at Cytochrome P450 3A4 were over 30 µM, 5.21 µM and over 30 µM, respectively.
In the case of `COc1cc(N2Cc3cn(-c4cccc(S(C)(=O)=O)c4)nc3[C@H]2C(C)C)ccn1`, the half-life in data set [1], in data set [3] and in data set [4] was over 1 h in each case. Besides, the IC50 was over 30 µM at Cytochrome P450 2D6, 5.63 µM at Cytochrome P450 2C9 and over 30 µM at Cytochrome P450 3A4.

For the origin of these results see ChEMBL document CHEMBL3853334, “Brain penetrant liver X receptor (LXR) modulators based on a 2,4,5,6-tetrahydropyrrolo[3,4-c]pyrazole core” (Bioorg Med Chem Lett, 2016).
